Screens from PubChem.
Rows were chosen to be rich in hits. Some 3.9% of all compounds tested hit in one or more screens of this group.
HTR2A ag: agonists of mouse serotonin 5-HT2A receptor (HTR2A); AID 624169; CHO-K1 mHTR2A beta-arrestin complementation, luminescence; percent of 30 µM serotonin response; activation, % at 7.6 µM; 0.66% of 360,000 active; P35363;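 active = activation above a run cutoff, the mean activation of all tested compounds plus 3 SD, cut at about 14% in these data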;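 also: 0% = plate median of compound wells and 100% = 30 µM serotonin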
M1 antag: blocks human M1 muscarinic receptor. P11229. CHO-K1 hM1, Fluo-8 calcium fluorescence, ACh EC80 antagonist. inhibition, % at 3 µM. 1.3% of 360,000 active. AID 588852;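 active = percent inhibition above its own plate's cutoff, namely the mean of that plate's compound wells plus 3 SD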;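 also: peak over basal fluorescence ratio during 140 s after agonist addition; 0% = ACh EC80 plus DMSO and 100% = DMSO alone without agonist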
M1 PAM: positive allosteric modulators of human M1 muscarinic receptor. 0.088% of 360,000 active. CHO-K1 hM1, Fluo-8 calcium fluorescence, ACh EC20; 0% = ACh EC20, 100% = maximal ACh. P11229. AID 588819. activation, % at 3 µM; in the data active = activation above about 19%, passing the limit was not always enough
TAAR1 antagonist: antagonists of human TAAR1; Q96RJ0; CHO RD-HGA16 TAAR1, Fluo-8 calcium fluorescence, antagonist; inhibition, % at 3 µM; 1.5% of 360,000 active; AID 624466;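 active = inhibition above a per-plate cutoff, the mean inhibition of test compounds on that plate plus 3 SD, cut at about 49% in these data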;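 also: 0% = DMSO plus EC80 beta-PEA response and 100% = DMSO alone without agonist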
Target sequence (Q96RJ0 whole entry, looked up): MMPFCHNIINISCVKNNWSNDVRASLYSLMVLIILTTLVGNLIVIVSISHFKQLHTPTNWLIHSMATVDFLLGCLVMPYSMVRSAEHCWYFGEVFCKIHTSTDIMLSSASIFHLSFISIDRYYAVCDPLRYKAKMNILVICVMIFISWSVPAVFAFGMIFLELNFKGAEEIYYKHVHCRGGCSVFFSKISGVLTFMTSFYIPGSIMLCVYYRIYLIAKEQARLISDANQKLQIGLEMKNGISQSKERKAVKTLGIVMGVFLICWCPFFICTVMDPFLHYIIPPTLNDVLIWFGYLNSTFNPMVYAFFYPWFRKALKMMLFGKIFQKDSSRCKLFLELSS
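Assay system: CHO-derived RD-HGA16 cells stably expressing human TAAR1 plus Gα16. Timing: 140 s kinetic read after compound, 140 s after agonist. Technique: kinetic Fluo-8 calcium fluorescence measurement. Measure: % inhibition of agonist calcium response.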
TAAR1 ag: agonists of human TAAR1. AID 624467. 0.99% of 360,000 active. activation, % at 3 µM. CHO RD-HGA16 TAAR1, Fluo-8 calcium fluorescence; vehicle wells 0%, saturating PEA agonist 100%;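 active = activation above the mean activation of all test compounds in the run plus 3 SD, cut at about 38% in these data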
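Test system: RD-HGA16 (CHO) cells co-expressing Gα16 and hTAAR1 | Doses: Single dose, 3 µM | Schedule: 17-24 h seeding, 75 min 37 °C dye, 30 min RT | Evaluation: % activation from peak over basal fluorescence ratio, DMSO-to-PEA scaled | Technique: Kinetic Fluo-8 calcium fluorescence | Benchmarks: Low control DMSO, high control PEA (EC100)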
M1 ag: agonists of human M1 muscarinic receptor; CHO-K1 hM1, Fluo-8 calcium fluorescence, agonist mode; 0% DMSO, 100% acetylcholine EC100; activation, % at 3 µM; 0.33% of 360,000 active; AID 588814;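 active = activation above the run's mean compound activation plus 3 SD, cut at about 16% in these data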;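 also: peak over basal fluorescence ratio within a 140 s kinetic read after compound addition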
TAAR1 nonsel count: nonselective antagonist in TAAR1 antagonist counter-screen; inhibition, % at 3 µM; counterscreen cell line, calcium fluorescence, antagonist mode; 77% of 2,400 active; AID 651780; shares compounds with TAAR1 antagonist; in the data active = inhibition above about 22%;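 also: CHO-Ga16 host cells stimulated with ATP at an EC80 level; 0% = agonist EC80 plus vehicle and 100% = vehicle without agonist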
TAAR1 ant conf: human TAAR1 antagonism, confirmed; shares compounds with TAAR1 antagonist; TAAR1-expressing cells, fluorescence antagonist read-out; inhibition, % at 3 µM; 40% of 2,400 active; in the data active = inhibition above about 49%;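 also: CHO-Ga16 host cells challenged with agonist PEA near its EC80; 0% = agonist at EC80 plus vehicle and 100% = vehicle with no agonist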
Ga16 ag counter: nonselective Ga16 agonism, counter-screen | shares compounds with TAAR1 antagonist | Ga16-expressing cells, calcium fluorescence, agonist counterscreen | activation, % at 3 µM | 18% of 2,400 active | AID 651953; in the data active = activation above about 12%;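 also: 0% = vehicle wells and 100% = saturating stimulus response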
TAAR1 ag counter: TAAR1 agonism, antagonist counter-screen; shares compounds with TAAR1 antagonist; 2% of 2,400 active; AID 651955; hTAAR1 cell line, fluorescence activation, agonist mode; activation, % at 3 µM; in the data active = activation above about 37%;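 also: CHO cells stably expressing TAAR1 with calcium dye readout; 0% = DMSO vehicle and 100% = full agonist response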
The depositor's hits bear a star; / = not tested or not shown.

SMILES	HTR2A ag	M1 antag	M1 PAM	TAAR1 antagonist	TAAR1 ag	M1 ag	TAAR1 nonsel count	TAAR1 ant conf	Ga16 ag counter	TAAR1 ag counter
Cc1cccc2nc(-c3ccccc3)c(-c3ccc(CN4CCC(n5c(=O)[nH]c6ccccc65)CC4)cc3)nc12	-7.4	/	/	26.9	1.8	/	/	/	/	/
COC(=O)C1=C(c2ccc(F)cc2OCc2ccccc2)C[C@@H]2CC[C@H]1N2C(=O)NCc1ccc(F)cc1	-5.5	16.9	-24.6	42.4	8.8	-8.6	/	/	/	/
O=[N+]([O-])c1cccc(CN2CC=C(c3ccc(F)cc3)CC2)c1	-9.3	9.0	-15.1	10.1	-0.3	-10.1	/	/	/	/
COc1ccccc1N1CCN(Cc2ccc(Br)s2)CC1	5.9	-5.8	3.3	-8.4	8.7	-6.8	/	/	/	/
O=C1NCN(c2ccccc2)C12CCN(C(c1ccccc1)c1nnnn1Cc1ccccc1)CC2 (configuration not stated)	2.2	-27.2	4.6	53.0*	8.7	1.6	19.6	30.2	7.1	2.9
O=[N+]([O-])c1ccccc1CN1CC=C(c2ccc(F)cc2)CC1	-2.1	1.1	-8.9	-15.4	6.8	-8.4	/	/	/	/
CCOP(=O)(OCC)C(NC(=O)c1cccc2ccccc12)C(Cl)(Cl)Cl (configuration not stated)	1.1	-14.9	11.0	-4.6	-1.2	-5.9	/	/	/	/
CC/C(=N\N1CCCCCC1)c1c(O)n(-c2ccc(C)cc2)c(=O)[nH]c1=O	-1.5	-2.7	1.4	-6.6	-0.1	-7.4	/	/	/	/
OC(CN1CCCCC1)c1c[nH]c2ccccc12 (configuration not stated)	-4.0	1.1	7.2	-4.3	3.6	-1.3	/	/	/	/
COc1ccccc1OCCCn1cc(C(=O)c2ccco2)c2ccccc21	-7.3	10.4	-2.9	53.9*	6.8	-1.3	27.0*	38.6	3.6	4.4
CSCCC(c1nnnn1-c1c(C)cccc1C)N1CCC(n2c(=O)[nH]c3ccccc32)CC1 (configuration not stated)	10.2	-26.0	5.7	53.2*	11.2	3.5	24.3*	54.9*	7.3	13.9
O=P(Nc1cccnc1)(Oc1ccccc1Cl)Oc1ccccc1Cl	-4.8	21.9	-16.4	69.9*	10.4	-8.7	31.6*	46.6	7.1	8.7
O=c1[nH]c2ccccc2n1C1CCN(C(CCc2ccccc2)c2nnnn2Cc2ccccc2)CC1 (configuration not stated)	6.4	-5.8	-5.8	54.8*	15.5	0.6	17.3	42.4	7.1	12.7
O=P(Nc1ccccc1)(Oc1ccccc1)Oc1ccccc1	-2.0	36.9*	-17.4	74.4*	8.0	-3.2	27.4*	59.3*	8.2	6.3
COc1ccc(NP(=O)(Oc2ccc(Cl)cc2)Oc2ccc(Cl)cc2)cc1OC	-5.9	4.1	8.2	39.2	-1.1	6.6	/	/	/	/
C=CCn1c(O)c(C(C)=NCCC(c2ccccc2)c2ccccc2)c(=O)[nH]c1=O	-2.7	-3.0	3.9	52.1*	3.1	-6.8	26.7*	38.6	5.2	8.6
O=C1NCN(c2ccccc2)C12CCN(C(c1ccnc3ccccc13)c1nnnn1-c1ccc3c(c1)OCCO3)CC2 (configuration not stated)	1.4	-10.4	-6.4	59.2*	19.0	-2.6	28.5*	43.3	10.4	10.7
CCNC(=O)NC(=O)C(C)OC(=O)c1c(C)nn(Cc2ccccc2Cl)c1Cl (configuration not stated)	-1.1	-9.8	6.7	2.3	4.2	-4.7	/	/	/	/
O=P(NC(c1ccccc1)c1ccccc1)(Oc1ccccc1)Oc1ccccc1	2.6	12.2	-2.8	63.9*	4.8	-3.6	31.7*	64.5*	6.7	4.5
COC(=O)C1=C(C)NC(=S)NC1c1ccc(N(CCCl)CCCl)cc1Cl (configuration not stated)	-4.4	-14.5	5.3	-46.0	0.0	-4.0	/	/	/	/
CCN(CC)CCOC(=O)C(O)(c1ccccc1)c1ccccc1	-4.3	/	/	-13.7	3.2	/	/	/	/	/
COC(=O)c1ccc(NC(=O)CSc2nc3ccc(N4C(=O)C5C6C=CC(C6)C5C4=O)cc3s2)cc1 (configuration not stated)	2.2	44.5*	-25.2	88.2*	32.4	3.0	41.4*	64.9*	16.9*	16.0
Cc1cccc(OP(=O)(NCc2ccccc2)Oc2cccc(C)c2)c1	-3.5	23.6	-10.2	79.6*	7.4	-4.6	34.2*	78.0*	12.9*	23.4
COc1cc2c(c(OC)c1)C(=O)OC(C)CCCC(=O)CCCCC2 (configuration not stated)	-6.2	9.2	-2.7	7.7	-1.5	-8.4	/	/	/	/
O=C1NC(=O)C(CCc2ccccn2)(Cc2ccc3c(c2)OCO3)C(=O)N1CCc1ccccc1 (configuration not stated)	0.4	15.6	-7.1	38.9	13.6	-2.1	/	/	/	/
CSCCC(c1nnnn1Cc1ccccc1)N1CCC2(CC1)C(=O)NCN2c1ccccc1 (configuration not stated)	-0.6	-12.2	-0.5	52.4*	13.2	-0.6	27.9*	39.8	7.0	6.3
C=C1C(C)C2C(Cc3ccccc3)NC(=O)C23C(OC(C)=O)C=CC(C)(O)CC(C)CC=CC3C1O (configuration not stated)	11.2	-9.6	1.6	-6.7	0.1	-0.3	/	/	/	/
COc1ccc(-c2cc(-c3ccccc3)[n+](C)c(-c3ccccc3)c2)cc1	3.2	13.1	-11.4	12.5	6.5	-12.3	/	/	/	/
CSCCC(c1nnnn1C1CCCC1)N1CCC(n2c(=O)[nH]c3ccccc32)CC1 (configuration not stated)	4.3	-5.2	-8.4	55.8*	23.0	-1.3	22.7*	48.1	7.8	21.4
O=C1NCN(c2ccccc2)C12CCN(C(CCc1ccccc1)c1nnnn1Cc1ccccc1)CC2 (configuration not stated)	-3.3	-13.1	-0.1	18.8	0.1	-1.7	/	/	/	/
